miR122 inh = blocks miR-122 activity in Huh7 sensor cells. 340,000 tested, 0.3% active. activation (reporter increase), % at 12.5 µM. AID 602342. Huh7 miR-122 Renilla luciferase sensor, 48 h; neutral wells = 0, positive control = 100;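 active = mean replicate activation score at least 90 and every replicate individually at or above 90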;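 note: higher luciferase means less miR-122 activity so hits act as miR-122 inhibitors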
rRNA inh HTS = inhibits bacterial ribosomal RNA function over humanized ribosomes; E. coli WT GFP vs humanized-ribosome RFP mutants, fluorescence, 24 h; hits give low values; DMSO median 0, no signal -100; GFP signal change (wild-type ribosome), % (no concentration beside the values); 350,000 tested, 1.6% active; AID 720706;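 active = significant combined selectivity score with lowered wild-type GFP, culture density cut under 30%, mutant RFP and density less affected; inactive = any of these conditions unmet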
GSIS activator = primary screen for activators of insulin secretion dependent on glucose, INS-1E cells, GLuc reporter luminescence; 370,000 tested, 0.61% active; AID 743287; INS-1E GLuc reporter insulin secretion, 2-3 h; activation, % at 16.6 µM;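 active = lowest replicate activation of at least 40%, so every replicate reaches that level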;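 note: 0% = median of neutral control wells and 100% = median of IBMX positive control wells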
Cneo AK release = Cryptococcus neoformans lysis via adenylate kinase release; C. neoformans lysis, adenylate kinase release luminescence, 4 h; normalised: neutral wells 0, clomiphene wells 100; lysis activity, % at 15 µM; 360,000 tested, 0.2% active; AID 651654;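 active = mean lysis activity across replicates of at least 80%, whatever share of replicates individually reach that level; inactive = mean lysis activity below 80%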
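Assay system: C. neoformans cells. Amount: yeast cell density of 5 × 10^6 cells/mL. Technique: AK luminescence. Buffer or medium: YPD. Times: static 4 h at 37 °C with compound, 1 h detection. Dosing: single-point compound dose. Read-out: lysis from increased AK signal.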
HIV Env fusion = inhibitors of HIV Env-mediated cell fusion. inhibition, % at 12.3 µM. HeLa-JRFL Env/CEM21 cell fusion, luciferase. AID 651610. 360,000 tested, 1.1% active;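 active = mean replicate inhibition score of at least 50 and every replicate individually at or above 50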;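 note: 0% = plate neutral controls and 100% = maraviroc near 300 nM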
CFTR F508del cor = correctors of CFTR F508del function in bronchial epithelial cells | CFBE cells, YFP halide quenching; stimulated with forskolin plus potentiator P3; % fluorescence drop versus neutral controls | activity (quench increase), % at 7.58 µM | 350,000 tested, 0.36% active | AID 720511;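 active = mean added fluorescence quench of at least 8% versus neutral control, with both replicates also reaching 8%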;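 note: cells transiently co-express mutant CFTR-F508del with the halide-sensitive YFP; corrector assay measuring rescue of mutant channel to the surface after 24 h compound exposure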
Starred values were filed as active, the others as inactive; ? = inconclusive; nt = no result shown; ! = not active in a repeat; [ ] = remark or other dose. Rows were chosen to be rich in hits. Some 3.1% of all compounds tested hit in one or more screens of this group.

SMILES | miR122 inh | rRNA inh HTS | GSIS activator | Cneo AK release | HIV Env fusion | CFTR F508del cor
CCNc1c([N+](=O)[O-])c(=O)n(CC)c2ccccc12 | -8 | -33* | 21 | 0 | 12 | 1
O=C1Nc2ccccc2-n2nnnc2C1N1CCN(c2ccc(C(F)(F)F)cn2)CC1 (stereo not given) | nt | 9 | -19 | nt | 16 | 3
C=CS(=O)(=O)c1ccc(Oc2ccc(S(=O)(=O)C=C)cc2)cc1 | nt | -9 | 83* | nt | -355 | nt
CC(C)(C)NC(=O)C(c1ccncc1)n1c(=O)c(-c2cc3ccccc3[nH]2)nc2ccccc21 (stereo not given) | nt | -42 | -14 | nt | 58* | 1
COC(=O)c1ccc2nc(-c3ccco3)c(Cc3cccc(F)c3)n2c1 | 2 | 9 | -7 | 0 | 30 | 1
CC(C)(C)c1ccc(-c2noc(CCC(N)=O)n2)cc1 | -10 | -3 | 0 | nt | 100* | nt
C[C@@H]1CN([C@H](C)CO)S(=O)(=O)c2ccc(C#Cc3ccccc3F)cc2O[C@H]1CN(C)C(=O)Cc1cccnc1 | 6[16.7 µM] | -38 | -7 | 60 | 21[16.7 µM] | 10*
COc1ccc(/C=N/NC(=O)c2ccccc2O)cc1Cn1nnc2ccccc21 | nt | -23* | 6 | 4 | -41 | 0
Cc1nnc2c3ccccc3c(-c3ccccc3)nn12 | 2 | nt | nt | -1 | -22 | nt
O=C(O)/C=C/c1ccc(S(=O)(=O)Nc2ccc(OCc3ccccc3)cc2)cc1 | 2 | -24* | 7 | 0 | 10 | -3
COc1ccccc1C#Cc1ccc2c(c1)O[C@@H](CN(C)Cc1ccncc1)[C@@H](C)CN([C@@H](C)CO)S2(=O)=O | -7[16.7 µM] | -6 | -23 | 2 | 46*[16.7 µM] | 3
O=c1[nH]c2ccccc2nc1-c1cccs1 | -1 | nt | 20 | 0 | -120 | nt
C[C@@H]1CN([C@@H](C)CO)C(=O)c2cc(/C=C/c3ccccc3)cnc2O[C@H]1CN(C)C(=O)C1CCCCC1 | -6[16.7 µM] | -9 | -38 | 43 | -1[16.7 µM] | -4
O=S(=O)(CCSc1nc2ccccc2o1)c1nc2ccccc2s1 | -1 | -32*! | 8 | -1 | nt | -1
O=C(C[C@H]1C[C@H]2c3cc(NS(=O)(=O)c4ccc(F)cc4)ccc3O[C@H]2[C@@H](CO)O1)NCCN1CCCCC1 | -7[16.7 µM] | 4 | 3 | 1 | -2[16.7 µM] | 0
C[C@@H]1CN([C@@H](C)CO)C(=O)c2cc(NC(=O)c3ccncc3)ccc2O[C@@H]1CN(C)C(=O)Nc1ccc(F)cc1 | 4[16.7 µM] | 2 | 1 | -3 | nt | 0
COc1ccc(N/C(N)=N/c2nc(C)cc(C)n2)c(OC)c1 | nt | 11 | -4 | nt | 2 | 5
Cc1ccc(-c2c[n+](CC(=O)Nc3ccccc3C)c3n2CCC3)cc1 | nt | nt | nt | nt | -3 | 1
CC(=O)OCCNc1cc(Sc2nc3ccccc3[nH]2)c2nonc2c1[N+](=O)[O-] | 22 | nt | 121* | nt | -68 | nt
CC(C)c1ccc(NC(=O)CN2C(=O)NC3(CCCCCCC3)C2=O)cc1 | 2 | -24 | nt | 0 | -24 | 9.5*
COc1ccc(NS(=O)(=O)c2cccs2)cn1 | -1 | 4 | -1 | 3 | -10 | 2
C/C(=N\NC(N)=O)c1ccccc1 | -6 | 19 | 16 | nt | -26 | -1
O=C(CN1C(=O)NC2(CCc3ccccc32)C1=O)c1ccc(Br)s1 (stereo not given) | nt | -30* | -9 | 1 | nt | 2
CO[C@@H]1CN(C)C(=O)c2ccc(NC(C)=O)cc2OC[C@H](C)N(Cc2ccc(F)cc2)C[C@@H]1C | -3[16.7 µM] | -1 | -9 | -2 | nt | 2
COc1ccc(N2CCN(Cc3nc(Cc4cccc(F)c4)no3)C(C)C2)cc1 (stereo not given) | -5 | -23* | -2 | -4 | 6 | -2
SMILES | miR122 inh | rRNA inh HTS | GSIS activator | Cneo AK release | HIV Env fusion | CFTR F508del cor
Cc1ccc(S(=O)(=O)N/N=C/c2ccc(OCC(=O)Nc3ccccc3Cl)cc2)cc1 | 219* | -1 | 3 | 1 | ? | -1
C[C@H]1CN([C@@H](C)CO)S(=O)(=O)c2ccc(-c3cccnc3)cc2O[C@H]1CN(C)Cc1cccnc1 | 0[16.7 µM] | 2 | 2 | nt | -11[16.7 µM] | -1
COc1ccc2nc(NNC(=O)COc3ccccc3)sc2c1 | nt | -3 | 14 | nt | -14 | -4
CCCC(=O)NC1=C(Cl)C(=O)c2ccccc2C1=O | nt | nt | nt | nt | 36 | 45*
COc1cccc(-c2cn(CC[C@@H]3CC[C@H](NC(C)=O)[C@H](CO)O3)nn2)c1 | nt | 2 | 20 | 0 | 8[16.7 µM] | 1
COc1cc(SC)ccc1C(=O)Nc1nccs1 | 4 | -25* | 14 | -15 | -122 | 3
Cc1ccc(-n2ncc3c(N4CCN(c5ccccc5)CC4)ncnc32)c(C)c1 | -15 | -4 | nt | nt | 90* | nt
O=C(O)COc1ccccc1-c1ccccc1 | -16 | 9 | 41* | 2 | -22 | 0
COc1cc(OC)cc(C(=O)N[C@H](C(=O)NCCc2c[nH]c3ccccc23)C(C)C)c1 | 7 | -12 | -4 | 4 | 78* | 2
Cc1nc(Cc2ccccc2)sc1CC#N | nt | 1 | 42* | 0 | 9 | -1
CCCCNc1cccc2c1S(=O)(=O)N(CCCC)CC(COCc1ccccc1)O2 (stereo not given) | 34 | nt | -21 | 0 | 61* | -1
Cc1ccc(/C=N/NC(=O)C2(C)CC2(Br)Br)cc1 (stereo not given) | nt | -7 | -5 | 1 | 5 | 0
CCOC(=O)C1=C(COC(=O)/C=C/c2ccccc2F)NC(=O)NC1C (stereo not given) | -9 | 4 | 21 | 0 | -7 | 0
COc1ccc(N(CC(=O)Nc2cc(Cl)ccc2C)S(=O)(=O)c2c(C)noc2C)cc1 | 73 | -29* | -17 | -1 | 25 | 3
NCC(=O)NNC(=O)OCC1c2ccccc2-c2ccccc21 | -2 | 10 | 2 | -1 | -25 | 8.6*
CO[C@H]1CN(C)C(=O)c2ccc(NC(=O)CC(F)(F)F)cc2OC[C@H](C)NC[C@H]1C | nt | 2 | -4 | nt | nt | -1
CCOC(=O)C1=C(C)N(C)C(=S)NC1c1cccc(Cl)c1Cl (stereo not given) | nt | -24* | 0 | 3 | -4 | -4
COc1ccc(CN(C)C[C@H]2Oc3ccc(NS(=O)(=O)c4ccc(Cl)cc4)cc3CC(=O)N([C@H](C)CO)C[C@@H]2C)cc1 | nt | 0 | -23 | nt | nt | -2

High-throughput results (PubChem)
